Among the data in ChEMBL document CHEMBL1667749, “Design & synthesis of N'-[substituted] pyridine-4-carbohydrazides as potential anticonvulsant agents” (Eur J Med Chem, 2011) are Activity, logP and ED50 values, retold here.

In data set [1] the test system is Mus musculus. In words: Anticonvulsant activity in albino CF-1 mouse assessed as protection against maximal electroshock-induced seizures at 300 mg/kg, ip after 0.5 hrs. Format: functional, organism-based. More on the design: dose 300 mg/kg. The method, boiled down: (§1)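 Male CF-1 mice (18–25 g), i.p. in 0.5% methyl cellulose at 30, 100 and 300 mg/kg; MES: 60 Hz, 50 mA, 0.2 s through tetracaine-primed corneal electrodes; protection = abolished hind limb tonic extension. Value given as minimum dose active in half or more of mice.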
For orientation: Protection in the maximal electroshock model is a classic sign of anticonvulsant action.

Data set [2] concerns Mus musculus. In words: Neurotoxicity in albino CF-1 mouse assessed as motor impairment at 300 mg/kg, ip after 4 hrs by rotarod test. Format: toxicity, organism-based. The arrangement: dose 300 mg/kg, route intraperitoneal. Particulars: in vivo. The method, boiled down:
(§2)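 Minimal motor impairment in male CF-1 mice by rotorod after i.p. dosing; toxic if animal falls off rotating rod 3 times within 1 min. Screen doses 30, 100, 300 mg/kg; quantitative TD50 (95% confidence interval) determined at time of peak effect.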
In general terms: In the rotarod test animals must keep their balance on a rotating rod.

Data set [3] has as its system Mus musculus. In words: Anticonvulsant activity in albino CF-1 mouse assessed as protection against maximal electroshock-induced seizures at 300 mg/kg, ip after 4 hrs. Format: functional, organism-based. More on the design: dose 300 mg/kg. The method, boiled down: as §1
Data set [4] deals with Mus musculus. In words: Anticonvulsant activity in albino CF-1 mouse assessed as protection against subcutaneous metrazol-induced seizures at 300 mg/kg, ip after 0.5 hrs. The arrangement: dose 300 mg/kg. Format: functional, organism-based. The method, boiled down: (§3)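 Male CF-1 mice, i.p. at 30, 100, 300 mg/kg in 0.5% methyl cellulose; metrazol dose convulsing 97% of animals injected s.c. in midline neck fold, mice isolated and watched 30 min; protected if no 3–5 s clonic spasm episode of limbs, jaws or vibrissae.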

Data set [5] deals with Mus musculus. Briefly: Anticonvulsant activity in albino CF-1 mouse assessed as protection against maximal electroshock-induced seizures at 300 mg/kg, ip after 2 hrs. More on the design: dose 300 mg/kg. Format: functional, organism-based. The method, boiled down: as §1
Data set [6] deals with Mus musculus. In words: Neurotoxicity in albino CF-1 mouse assessed as motor impairment at 300 mg/kg, ip after 0.5 hrs by rotarod test. Format: toxicity, organism-based. More on the design: dose 300 mg/kg, route intraperitoneal. To be noted: in vivo. An outline of the steps: as §2
Data set [7] is described as follows: Octanol-phosphate buffer partition coefficient, log P of the compound at 5 mg, after 24 hrs by UV spectroscopic analysis. Format: physicochemical. An outline of the steps:
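5 mg compound added to 10 mL octanol plus 10 mL phosphate buffer in stoppered tube, mechanically shaken 24 h at room temperature, then left in separating funnel 6 h to equilibrate.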

Data set [8] concerns Mus musculus. In words: Anticonvulsant activity in albino CF-1 mouse assessed as protection against subcutaneous metrazol-induced seizures at 300 mg/kg, ip after 4 hrs. Format: functional, organism-based. The arrangement: dose 300 mg/kg. An outline of the steps:
as §3

The subject of data set [9] is Mus musculus. In words: Anticonvulsant activity in albino CF-1 mouse assessed as protection against 6 Hz psychomotor seizure at 100 mg/kg, ip after 1 hr by minimal clonic seizure test. Format: functional. The method, boiled down: (§4)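 Male CF-1 mice (18–25 g), i.p. 100 mg/kg in 0.5% methyl cellulose suspension; 6 Hz corneal stimulation, 32 mA for 3 s, four mice per time point. Protected if no minimal clonic phase with stereotyped automatistic behaviour.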

For data set [10], the system named is Mus musculus. Briefly: Anticonvulsant activity in albino CF-1 mouse assessed as protection against 6 Hz psychomotor seizure at 100 mg/kg, ip after 0.25 hrs by minimal clonic seizure test. Format: functional. The method, boiled down: as §4
For data set [11], the system named is Mus musculus. Briefly: Anticonvulsant activity in albino CF-1 mouse assessed as protection against 6 Hz psychomotor seizure at 100 mg/kg, ip after 0.5 hrs by minimal clonic seizure test. Format: functional. The method, boiled down:
as §4

Data set [12] has as its system Rattus norvegicus. In words: Anticonvulsant activity in Sprague-Dawley rat assessed as protection against pilocarpine-induced status epilepticus at 600 mg/kg, ip. Format: functional, organism-based. The arrangement: dose 600 mg/kg. An outline of the steps:
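Male albino Sprague Dawley rats (150–180 g) dosed i.p., then challenged with pilocarpine; qualitative screen scored as protection or no protection, seizure severity graded on the Racine scale; N/F and deaths recorded, time taken post first Stage III seizure.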

Data set [13] concerns Mus musculus. In words: Anticonvulsant activity in albino CF-1 mouse assessed as protection against 6 Hz psychomotor seizure at 100 mg/kg, ip after 2 hrs by minimal clonic seizure test. Format: functional. An outline of the steps:
as §4

Data set [14] concerns Mus musculus. Briefly: Anticonvulsant activity in albino CF-1 mouse assessed as protection against 6 Hz psychomotor seizure at 100 mg/kg, ip after 4 hrs by minimal clonic seizure test. The arrangement: dose 100 mg/kg. Format: functional, organism-based. An outline of the steps: as §4
In data set [15] the test system is Mus musculus. In words: Anticonvulsant activity in ip dosed albino CF-1 mouse assessed as dose required to protect against maximal electroshock-induced seizures after 4 hrs. Format: functional. The method, boiled down:
as §1

The nature of data set [16]: Neuroprotective activity in hippocampal slices assessed as protection against NMDA-induced cell death after 4 hrs. Format: functional, tissue-based. To be noted: Hippocampus. The method, boiled down: (§5)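 Organotypic hippocampal slice cultures exposed to NMDA or kainic acid alone or with test compound; propidium iodide in all wells, cell death read as PI fluorescence intensity; qualitative primary screen.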

The subject of data set [17] is Mus musculus. Briefly: Anticonvulsant activity in ip dosed albino CF-1 mouse assessed as protection against 6 Hz psychomotor seizure after 1 hr by minimal clonic seizure test. Particulars: albino CF-1, ip. Format: functional. An outline of the steps:
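Quantitative 6 Hz test in male CF-1 mice dosed i.p.; 32 mA for 3 s via corneal electrodes at time of peak effect; ED50 with 95% confidence interval, slope and standard error reported.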

A short description of data set [18]: Neuroprotective activity in hippocampal slices assessed as protection against kainic acid-induced cell death after 4 hrs. Particulars: Hippocampus. Format: functional, tissue-based. An outline of the steps: as §5

Calls of active or inactive are those of the source. The rule behind the calls is not given here.

For orientation: logP means the decadic logarithm of the partition coefficient of the neutral form, usually between octanol and water. Higher therefore signals higher lipophilicity. For the compound `O=C(N/N=C\c1ccc(Oc2ccc([N+](=O)[O-])cc2)cc1)c1ccncc1`, the result in data set [1], in data set [3], in data set [4], in data set [5] and in [8] was inactive. Besides, the Activity result in [2] and in [6] was “Non-toxic” each time. In addition, the logP at 24 h in data set [7] stood at 3.23.

In the case of `O=C1Nc2ccccc2/C1=N\NC(=O)c1ccncc1`, the outcome in [1], in data set [3], in data set [4], in data set [5], in [12] and in data set [13] was inactive. For the same compound, the result in data set [14] and in [8] was inactive. The result in data set [9] and in data set [10] was Active. In addition, in data set [11] (route intraperitoneal), the Activity worked out at 50%.

Consider `O=C(N/N=C\c1ccc(Oc2ccccc2)cc1)c1ccncc1`, for which the outcome in data set [1], in data set [3], in [4], in data set [5] and in [8] was inactive. Also, the Activity result in data set [2] and in [6] was “Non-toxic” each time. The same compound registered a logP at 24 h in [7] of 3.37.

For `O=C(N/N=C\c1ccc(Oc2ccc(Br)cc2)cc1)c1ccncc1`, the result in data set [1], in data set [9], in data set [10], in [11], in [3] and in [4] was inactive. In addition, the outcome in data set [5], in data set [14] and in [8] was inactive. Further, the Activity entry in [2] and in data set [6] was “Non-toxic” throughout. Moreover, the result in data set [13] was Active. Also, the logP at 24 h in data set [7] was determined as 4.03.

For `O=C(N/N=C\c1ccc(Oc2ccc3c(c2)OCO3)cc1)c1ccncc1`, the result in data set [1], in data set [3], in data set [4], in [5] and in data set [8] was inactive. Besides, the Activity result in data set [2] and in [6] was “Non-toxic” each time. Also, the logP at 24 h in data set [7] was found to be 3.2.

As to `O=C(N/N=C\c1ccc(Oc2ccc3ccccc3c2)cc1)c1ccncc1`, the outcome in data set [1], in data set [3], in data set [4], in data set [5] and in data set [8] was inactive. In addition, the Activity entry in data set [2] and in data set [6] was “Non-toxic” in each case. The compound further displayed a logP at 24 h in data set [7] of 4.52.

As usually defined, the ED50 is the dose that gives a 50% effect, or the effect in half of the subjects. For the compound `Cc1ccc(Oc2ccc(/C=N\NC(=O)c3ccncc3)cc2)cc1`, the result in data set [1], in data set [16], in data set [4], in [18], in [5] and in [14] was inactive. In addition, in data set [8], the outcome was inactive. Further, the Activity in [9] (route intraperitoneal) is 75%; in [15], 300 mg/kg; in data set [2] it was “Non-toxic”; in data set [13] (route intraperitoneal) it was 50%; in data set [6] it was “Non-toxic”. Besides, the result in data set [10] and in data set [11] was Active. In addition, the ED50 in [17] was above 200 mg/kg. For the same compound, the logP at 24 h in data set [7] came to 3.65.

For `O=C(N/N=C\c1ccc(Oc2ccc(Cl)cc2)cc1)c1ccncc1`, the outcome in data set [1], in [3], in data set [4], in data set [5] and in data set [8] was inactive. Also, the Activity entry in data set [6] is given as “Non-toxic”. The logP at 24 h in [7] worked out at 3.95.

Turning to `Cc1cc(Oc2ccc(/C=N\NC(=O)c3ccncc3)cc2)ccc1Cl`, the result in data set [1], in data set [9], in data set [11], in data set [3], in [4] and in data set [5] was inactive. For the same compound, the outcome in data set [13], in data set [14] and in [8] was inactive. For the same compound, the result in data set [10] was Active. In addition, the Activity result in data set [2] and in [6] was “Non-toxic” throughout. Also, in data set [7], the logP at 24 h came to 4.21.
